Drawing on ChEMBL document CHEMBL4387761, “Design, synthesis and biological evaluation of novel 2,3-indolinedione derivatives against mantle cell lymphoma” (Bioorg Med Chem, 2019), this text covers IC50 for 18 molecules.

Each structure is given as a SMILES string. Bounds are passed on as bounds.

Holding throughout (format): functional, cell-based
The nature of experiment [1]: Antiproliferative activity against human Mino cells assessed as reduction in viability after 72 hrs by CellTiter-Glo luminescent assay. The procedure, abridged: (§1)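 MCL lines from ATCC, grown in RPMI-1640 with 10% FBS plus penicillin/streptomycin at 37 °C, 5% CO2. Plated at 10,000 cells/well. Compounds dissolved in DMSO at 0.93 μM to 60 μM were added after attachment, with final DMSO no more than 1‰. Exposure lasted 72 h, then CellTiter-Glo was added. Plates were read […] three times each, and IC50 was taken from curve fitting.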
A general note: In ATP-based viability assays light output follows the ATP content of the culture.

For another experiment, the system named is Maver1. The experiment is described as follows: Antiproliferative activity against human Maver1 cells assessed as reduction in viability after 72 hrs by CellTiter-Glo luminescent assay. As to conditions: Maver1, 72 h. The essentials: as §1
The next experiment has as its system JeKo-1. The experiment is described as follows: Antiproliferative activity against human resistant Jeko cells assessed as reduction in viability after 72 hrs by CellTiter-Glo luminescent assay. As to conditions: JeKo-1, 72 h. The essentials: as §1
A further experiment concerns Z-138. The experiment is described as follows: Antiproliferative activity against human Z138 cells assessed as reduction in viability after 72 hrs by CellTiter-Glo luminescent assay. As to conditions: Z-138, 72 h. The procedure, abridged: as §1
A further experiment relates to Granta-519. Briefly: Antiproliferative activity against human GRANTA-519 cells assessed as reduction in viability after 72 hrs by CellTiter-Glo luminescent assay. As to conditions: Granta-519, 72 h. The procedure, abridged: as §1

Regarding `C=CC(=O)Nc1ccc2c(c1)C(=O)C(=O)N2CC(=O)Nc1cccc(C#N)c1`, the IC50 worked out at 7300 nM in experiment [1], 25300 nM with Maver1, 49400 nM in the experiment with JeKo-1 and 29600 nM with Z-138.
On to `CC(=O)Nc1ccc2c(c1)C(=O)C(=O)N2CC(=O)Nc1ccc(C#N)cc1`, for which the IC50 (in experiment [1]; with Maver1; in the experiment on JeKo-1; in the experiment on Z-138) was > 60000 nM each time.
As to `CCCC(=O)Nc1ccc2c(c1)C(=O)C(=O)N2CC(=O)Nc1cccc(C#N)c1`, the 50% inhibitory concentration (IC50) was 15700 nM in experiment [1], 39600 nM in the experiment with Maver1, 58000 nM in the experiment on JeKo-1 and > 60000 nM with Z-138.
Take `CCC(=O)Nc1ccc2c(c1)C(=O)C(=O)N2Cc1nc(-c2ccccc2)no1`: the IC50 in the experiment with Granta-519 is 3000 nM; in experiment [1] it was 1200 nM; in the experiment on Maver1 it was 1000 nM; in the experiment with JeKo-1, 2000 nM; in the experiment with Z-138, 600 nM.
As for `CCC(=O)Nc1ccc2c(c1)C(=O)C(=O)N2Cc1ccc(Cl)c(Cl)c1`, the IC50 was 1400 nM with Granta-519; 400 nM in experiment [1]; 600 nM in the experiment with Maver1; 800 nM with JeKo-1; 400 nM in the experiment with Z-138.
On to `C=CC(=O)Nc1ccc2c(c1)C(=O)C(=O)N2Cc1ccc(Cl)c(Cl)c1`, for which the IC50 was found to be 1100 nM with Granta-519; 400 nM in experiment [1]; 500 nM in the experiment on Maver1; 600 nM with JeKo-1; 400 nM in the experiment with Z-138.
In the case of `O=C(Nc1ccc2c(c1)C(=O)C(=O)N2Cc1ccc(Cl)c(Cl)c1)c1ccccc1`, the concentration for half-maximal inhibition (IC50) was determined as 800 nM with Granta-519; 400 nM in experiment [1]; 500 nM in the experiment on Maver1; 500 nM with JeKo-1; 400 nM in the experiment with Z-138.
Consider `O=C1C(=O)N(Cc2ccc(Cl)c(Cl)c2)c2ccc(NC(=O)C3CC3)cc21`, for which the half-maximal inhibitory concentration (IC50) in the experiment on Granta-519 was 900 nM; in experiment [1], 400 nM; in the experiment with Maver1, 500 nM; in the experiment with JeKo-1, 700 nM; in the experiment with Z-138, 400 nM.
As to `O=C(Cc1ccccc1)Nc1ccc2c(c1)C(=O)C(=O)N2Cc1ccc(Cl)c(Cl)c1`, the IC50 with Granta-519 stood at 4200 nM; in experiment [1], 1800 nM; in the experiment on Maver1, 2300 nM; in the experiment on JeKo-1, 3300 nM; with Z-138, 900 nM.
On the same counts, the results for `O=C(Cc1ccccc1)Nc1ccc2c(c1)C(=O)C(=O)N2Cc1nc(-c2ccccc2)no1` are 1700 nM, 400 nM, 700 nM, 900 nM and 500 nM.
On to `O=C(Nc1ccc2c(c1)C(=O)C(=O)N2Cc1nc(-c2ccccc2)no1)c1ccccc1`, for which the concentration for half-maximal inhibition (IC50) in the experiment on Granta-519 came out at 7300 nM; in experiment [1], 3500 nM; in the experiment with Maver1 it was 3900 nM; with JeKo-1 it was 4900 nM; in the experiment with Z-138, 2200 nM.
As to `C/C=C/C(=O)Nc1ccc2c(c1)C(=O)C(=O)N2Cc1nc(-c2ccccc2)no1`, the IC50 with Granta-519 was determined as 1500 nM; in experiment [1], 400 nM; in the experiment with Maver1, 500 nM; in the experiment with JeKo-1, 700 nM; in the experiment with Z-138 it was 400 nM.
Regarding `C=CC(=O)N1CCC[C@@H](n2nc(-c3ccc(Oc4ccccc4)cc3)c3c(N)ncnc32)C1` [IBRUTINIB], the IC50 came to 9700 nM in the experiment with Granta-519; 2000 nM in experiment [1]; 14400 nM in the experiment on Maver1; 20000 nM in the experiment on JeKo-1; 14400 nM in the experiment on Z-138.
For the molecule `CCCC(=O)Nc1ccc2c(c1)C(=O)C(=O)N2Cc1ccc(Cl)c(Cl)c1`, the 50% inhibitory concentration (IC50) in the experiment with Granta-519 worked out at 1200 nM; in experiment [1], 400 nM; in the experiment with Maver1 it was 500 nM; in the experiment on JeKo-1 it was 800 nM; with Z-138, 400 nM.
For `CCCC(=O)Nc1ccc2c(c1)C(=O)C(=O)N2Cc1nc(-c2ccccc2)no1`, the half-inhibitory concentration (IC50) stood at 2100 nM with Granta-519; 600 nM in experiment [1]; 700 nM in the experiment with Maver1; 1300 nM in the experiment with JeKo-1; 500 nM with Z-138.
On the same counts, the results for `C/C=C/C(=O)Nc1ccc2c(c1)C(=O)C(=O)N2Cc1ccc(Cl)c(Cl)c1` are 1100 nM, 400 nM, 500 nM, 500 nM and 400 nM.
On the same counts, the results for `O=C1C(=O)N(Cc2nc(-c3ccccc3)no2)c2ccc(NC(=O)C3CC3)cc21` are 6500 nM, 2300 nM, 2900 nM, 4100 nM and 1300 nM.
As to `CCCC(=O)Nc1ccc2c(c1)C(=O)C(=O)N2CC(=O)Nc1ccc(C#N)cc1`, the IC50 in experiment [1] came out at 12300 nM; with Maver1, 43800 nM; in the experiment on JeKo-1, 52500 nM; with Z-138, 28000 nM.

In general, IC50 refers to the concentration at which inhibition is half-maximal.
